Assay results reported in ChEMBL document CHEMBL3112482, “Nonclassical antifolates, part 5. Benzodiazepine analogs as a new class of DHFR inhibitors: synthesis, antitumor testing and molecular modeling study” (Eur J Med Chem, 2014).

Tests used:
[1] = system: MDA-MB-435; test: Growth inhibition of human MDA-MB-435 cells at 10 uM after 48 hrs; format: functional; conditions: MDA-MB-435, 48 h, read-out: GI
How it was run: (§1)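 Single-dose primary screen in the NCI 60 human tumour cell line panel, run at the NCI facility. The panel covers nine subpanels: leukaemia, non-small cell lung, colon, CNS, melanoma, ovarian, renal, prostate and breast. Read-out was percent growth of treated cells, shown as a mean graph and reported as percent growth inhibition.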

[2] = system: Malme-3M; test: Growth inhibition of human MALME-3M cells at 10 uM after 48 hrs; format: functional; conditions: read-out: GI; how it was run: as §1
[3] = system: U-251; test: Growth inhibition of human U251 cells at 10 uM after 48 hrs; format: functional; conditions: U-251, 48 h, read-out: GI
How it was run: (§2)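 NCI 60-cell-line disease-oriented human tumor panel, single-dose primary screen at 10 µM. Data given as mean-graph percent growth of treated cells, reported as percent growth inhibition (GI %).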

[4] = system: SNB-75; test: Growth inhibition of human SNB75 cells at 10 uM after 48 hrs; format: functional; conditions: SNB-75, 48 h, read-out: GI; how it was run: as §2
[5] = system: SNB-19; test: Growth inhibition of human SNB19 cells at 10 uM after 48 hrs; format: functional; conditions: SNB-19, 48 h, read-out: GI; how it was run: as §2
[6] = Growth inhibition of human SF539 cells at 10 uM after 48 hrs; format: functional; conditions: SF-539, 48 h, read-out: GI; how it was run: as §2
[7] = system: SF-268; test: Growth inhibition of human SF268 cells at 10 uM after 48 hrs; format: functional; conditions: SF-268, 48 h, read-out: GI; how it was run: as §2
[8] = system: NCI-H322M; test: Growth inhibition of human NCI-H322M cells at 10 uM after 48 hrs; format: functional; conditions: read-out: GI; how it was run: as §1
[9] = system: NCI-H23; test: Growth inhibition of human NCI-H23 cells at 10 uM after 48 hrs; format: functional; conditions: NCI-H23, 48 h, read-out: GI; how it was run: as §1
[10] = system: NCI-H226; test: Growth inhibition of human NCI-H226 cells at 10 uM after 48 hrs; format: functional; conditions: NCI-H226, 48 h, read-out: GI; how it was run: as §1
[11] = system: HOP-62; test: Growth inhibition of human HOP62 cells at 10 uM after 48 hrs; format: functional; conditions: HOP-62, 48 h, read-out: GI; how it was run: as §1
[12] = Growth inhibition of human EKVX cells at 10 uM after 48 hrs; format: functional; conditions: read-out: GI; how it was run: as §1
[13] = system: A549; test: Growth inhibition of human A549 cells at 10 uM after 48 hrs; format: functional; conditions: A549, 48 h, read-out: GI; how it was run: as §1
[14] = system: SR; test: Growth inhibition of human SR cells at 10 uM after 48 hrs; format: functional; conditions: read-out: GI; how it was run: as §2
[15] = system: K562; test: Growth inhibition of human K562 cells at 10 uM after 48 hrs; format: functional; conditions: K562, 48 h, read-out: GI; how it was run: as §1
[16] = target: T1, Dihydrofolate reductase (Bos taurus, UniProt P00376); test: Inhibition of bovine liver DHFR measured for every 1 min of 10 mins
T1 sequence (P00376 whole entry): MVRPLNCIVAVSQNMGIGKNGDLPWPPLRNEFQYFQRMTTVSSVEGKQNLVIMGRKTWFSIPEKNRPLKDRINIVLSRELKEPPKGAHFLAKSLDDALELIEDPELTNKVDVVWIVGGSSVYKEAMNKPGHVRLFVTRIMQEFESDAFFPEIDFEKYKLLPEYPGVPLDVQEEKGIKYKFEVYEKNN

[17] = Cytotoxicity against human renal cancer cells at 10 uM after 48 hrs; format: functional; conditions: Cancer cell lines
[18] = Cytotoxicity against human leukemia cells at 10 uM after 48 hrs; format: functional; conditions: Leukemia cell
[19] = Cytotoxicity against human non-small cell lung cancer cells at 10 uM after 48 hrs; format: functional; conditions: Cancer cell lines; how it was run: as §1
[20] = system: T47D; test: Growth inhibition of human T47D cells at 10 uM after 48 hrs; format: functional; conditions: read-out: GI; how it was run: as §2
[21] = Growth inhibition of human Hs 578T cells at 10 uM after 48 hrs; format: functional; conditions: read-out: GI; how it was run: as §1
[22] = system: MCF7; test: Growth inhibition of human MCF7 cells at 10 uM after 48 hrs; format: functional; conditions: MCF7, 48 h, read-out: GI; how it was run: as §1
[23] = system: MDA-MB-231; test: Growth inhibition of human MDA-MB-231 cells at 10 uM after 48 hrs; format: functional; conditions: MDA-MB-231, 48 h, read-out: GI; how it was run: as §1
[24] = system: PC-3; test: Growth inhibition of human PC3 cells at 10 uM after 48 hrs; format: functional; conditions: PC-3, 48 h, read-out: GI; how it was run: as §1
[25] = system: TK-10; test: Growth inhibition of human TK10 cells at 10 uM after 48 hrs; format: functional; conditions: TK-10, 48 h, read-out: GI; how it was run: as §2
[26] = Growth inhibition of human UO31 cells at 10 uM after 48 hrs; format: functional; conditions: UO-31, 48 h, read-out: GI; how it was run: as §2
[27] = system: ACHN; test: Growth inhibition of human ACHN cells at 10 uM after 48 hrs; format: functional; conditions: read-out: GI; how it was run: as §1
[28] = system: SK-OV-3; test: Growth inhibition of human SKOV3 cells at 10 uM after 48 hrs; format: functional; conditions: SK-OV-3, 48 h, read-out: GI; how it was run: as §2
[29] = Growth inhibition of human NCI-ADR-RES cells at 10 uM after 48 hrs; format: functional; conditions: read-out: GI; how it was run: as §1
[30] = system: OVCAR-8; test: Growth inhibition of human OVCAR8 cells at 10 uM after 48 hrs; format: functional; conditions: OVCAR-8, 48 h, read-out: GI; how it was run: as §1
[31] = Growth inhibition of human OVCAR5 cells at 10 uM after 48 hrs; format: functional; conditions: OVCAR-5, 48 h, read-out: GI; how it was run: as §1
[32] = system: OVCAR-3; test: Growth inhibition of human OVCAR3 cells at 10 uM after 48 hrs; format: functional; conditions: OVCAR-3, 48 h, read-out: GI; how it was run: as §1
[33] = Growth inhibition of human OVCAR4 cells at 10 uM after 48 hrs; format: functional; conditions: OVCAR-4, 48 h, read-out: GI; how it was run: as §1
[34] = system: SK-MEL-5; test: Growth inhibition of human SK-MEL-5 cells at 10 uM after 48 hrs; format: functional; conditions: SK-MEL-5, 48 h, read-out: GI; how it was run: as §2
[35] = system: SK-MEL-28; test: Growth inhibition of human SK-MEL-28 cells at 10 uM after 48 hrs; format: functional; conditions: SK-MEL-28, 48 h, read-out: GI; how it was run: as §2
[36] = system: SK-MEL-2; test: Growth inhibition of human SK-MEL-2 cells at 10 uM after 48 hrs; format: functional; conditions: SK-MEL-2, 48 h, read-out: GI; how it was run: as §2

COc1cc(/C=C2\CCCc3c2nc(C)nc3-c2cc(OC)c(OC)c(OC)c2)cc(OC)c1OC
inhibition of growth at 10 µM [1]: 94.8% | inhibition of growth at 10 µM [2]: 69.8% | inhibition of growth at 10 µM [3]: 90.2% | inhibition of growth at 10 µM [4]: 78.1% | inhibition of growth at 10 µM [5]: 38.8% | inhibition of growth at 10 µM [6]: 86.5% | inhibition of growth at 10 µM [7]: 78.8% | inhibition of growth at 10 µM [8]: 58.9% | inhibition of growth at 10 µM [9]: 66.1% | inhibition of growth at 10 µM [10]: 62.4% | inhibition of growth at 10 µM [11]: 78% | inhibition of growth at 10 µM [12]: < 30% | inhibition of growth at 10 µM [13]: 83.8% | inhibition of growth at 10 µM [14]: < 30% | inhibition of growth at 10 µM [15]: 88.9% | IC50 [16]: 0.5 µM | CC50 [17]: > 100 µM | GI50 [17]: 2.2 µM | TGI [17]: 42 µM | GI50 [18]: 1.1 µM | LC50 [18]: > 100 µM | TGI [18]: 62.5 µM | GI50 [19]: 2.7 µM | TGI [19]: > 100 µM | CC50 ([19]; read-out: LC50 (the source's name)): > 100 µM | inhibition of growth at 10 µM [20]: < 30% | inhibition of growth at 10 µM [21]: 51.4% | inhibition of growth at 10 µM [22]: 77% | inhibition of growth at 10 µM [23]: 86.9% | inhibition of growth at 10 µM [24]: 57.4% | inhibition of growth at 10 µM [25]: 55.5% | inhibition of growth at 10 µM [26]: 48.9% | inhibition of growth at 10 µM [27]: 87.5% | inhibition of growth at 10 µM [28]: 56.1% | inhibition of growth at 10 µM [29]: 85.6% | inhibition of growth at 10 µM [30]: 94.1% | inhibition of growth at 10 µM [31]: 89.2% | inhibition of growth at 10 µM [32]: 72% | inhibition of growth at 10 µM [33]: 57.8% | inhibition of growth at 10 µM [34]: 80.9% | inhibition of growth at 10 µM [35]: 68.1% | inhibition of growth at 10 µM [36]: 73.4%
